Shown are actives, neighbours in structure and some others; about 3.5% of the full set was active somewhere.
RGS4 inh: RGS4 inhibitors, primary screen, cell-based, HEK293 M3R inducible RGS4, calcium flux | AID 463165, 2010 | 310,000 compounds, 0.45% hits | Fluo-4 calcium flux; stronger effect = higher value; triggered by carbachol at its EC20 | B-score at 10 µM;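 active means B-score, a plate-corrected calcium signal, over three deviations above library mean, with baseline fluorescence within five deviations of library mean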;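 further: RGS4 expression induced by doxycycline in cells with stable M3 receptor; B-score is computed from the integrated fluorescence ratio over baseline after carbachol; higher B-score means a larger calcium signal and so more RGS4 inhibition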
Target sequence (P49798 whole entry, looked up): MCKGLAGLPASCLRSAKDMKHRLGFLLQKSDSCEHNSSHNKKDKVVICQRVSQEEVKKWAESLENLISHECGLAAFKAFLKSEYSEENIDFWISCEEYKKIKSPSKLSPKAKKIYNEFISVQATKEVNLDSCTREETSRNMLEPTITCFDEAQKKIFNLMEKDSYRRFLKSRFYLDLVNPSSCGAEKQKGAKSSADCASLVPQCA
MrgX1 antagonist: antagonists of human MrgX1 receptor, primary screen, HEK293 cells, Fluo-4 calcium flux; 310,000 compounds, 1.3% hits; B-score at 10 µM; BAM8-22 antagonism; stronger effect = lower value; AID 588676, 2011;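 active means calcium-response B-score plate-corrected more than 3 library SD below zero, starting fluorescence within 5 deviations, no agonist response on first addition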;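 further: peak minus trough fluorescence over baseline after final BAM8-22 challenge near maximal dose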
Target sequence (Q96LB2 whole entry, looked up): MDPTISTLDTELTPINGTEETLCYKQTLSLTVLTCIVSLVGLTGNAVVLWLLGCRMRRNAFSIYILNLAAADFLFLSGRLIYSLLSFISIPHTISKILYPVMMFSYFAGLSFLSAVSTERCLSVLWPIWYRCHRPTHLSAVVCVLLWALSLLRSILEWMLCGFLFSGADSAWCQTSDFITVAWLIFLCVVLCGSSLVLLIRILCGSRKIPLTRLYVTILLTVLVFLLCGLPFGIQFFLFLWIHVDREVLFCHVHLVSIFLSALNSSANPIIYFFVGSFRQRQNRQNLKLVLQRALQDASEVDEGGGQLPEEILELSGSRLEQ
MrgX1 agonist: agonists of human MrgX1 receptor, primary screen, HEK293 cells, Fluo-4 calcium flux; Mas-related G-protein coupled receptor member X1 (Homo sapiens), Q96LB2; Fluo-4 calcium fluorescence, agonist mode; stronger effect = higher value; B-score at 10 µM; 310,000 compounds, 0.44% hits;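 active means calcium response B-score plate-corrected fluorescence ratio at least 3 library SD, with starting fluorescence B-score inside 5 SD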
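Material: MrgX1-expressing HEK293 cells; input: 15,000 cells per well; doses: test compound given as first of three sequential additions; schedule: overnight plating before 1 h dye loading; technique: Fluo-4 NW calcium-flux fluorescence, kinetic read; evaluation: baseline-normalised fluorescence change ratio, B-scored; control set: plate-wise positive and negative controls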
MrgX1 PAM: positive allosteric modulators of MrgX1, primary screen, HEK293 cells, Fluo-4 calcium flux; Mas-related G-protein coupled receptor member X1 (Homo sapiens), Q96LB2; FDSS; stronger effect = higher value; B-score at 10 µM; 310,000 compounds, 0.63% hits; AID 588675, 2011;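 active means plate-corrected calcium response at least 3 library SD above typical, normal starting fluorescence, not activating the receptor alone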;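 further: compound read alongside a low EC10 to EC30 dose of BAM8-22 agonist; peak minus trough fluorescence over baseline measured at the second addition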
RGS4 act: RGS4 potentiators or activators, primary screen, cell-based, HEK293 M3R inducible RGS4, calcium flux. carbachol calcium flux Fluo4; stronger effect = lower value. B-score at 10 µM. 310,000 compounds, 0.92% hits. AID 463111, 2010;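 active means B-score of the integrated calcium signal more than 4 SD below the library mean, with starting fluorescence not abnormally high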;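 further: negative B-score means reduced calcium response which marks RGS4 activation or potentiation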
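Assay system: HEK293 FlpIn-TREx cells, stable M3R, doxycycline-inducible RGS4 / Probe or stimulus: carbachol, ECmax concentration / Times: overnight RGS4 induction, 30 min dye load 37 °C, 20 min compound RT / Signal: kinetic calcium fluorescence imaging with Fluo4-AM dye, 2 µM / Measure: Agonist-evoked peak-minus-minimum fluorescence over baseline, integrated ratio, B score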
The depositor's hits bear a star; i = inactive; / = not tested or not shown.

SMILES	RGS4 inh	MrgX1 antagonist	MrgX1 agonist	MrgX1 PAM	RGS4 act
COc1ccc(-c2cc3cc(OC)c(OC)cc3c(C)n2)cc1	i	i	i	i	i
Cn1cccc1CC(=O)N/N=C/c1ccc([N+](=O)[O-])cc1	i	i	i	7.6*	i
Cn1c(-c2c(N)n(CCc3ccccc3)c3nc4ccccc4nc23)nc2ccccc21	i	i	29*	i	i
COc1cccc(N/C(N)=N/c2nc(CSc3ccccn3)cc(=O)[nH]2)c1	i	i	i	i	i
COc1ccc(N2CC(C(=O)N(CC(C)C)c3c(N)n(Cc4ccccc4)c(=O)[nH]c3=O)CC2=O)c(OC)c1 (stereo unspecified)	i	i	i	i	i
OC1(C#CCN2CCCC2)c2ccccc2-c2ccccc21	i	i	i	i	-7*
CN1CCN(c2ccccc2/C=C2/C(=O)Nc3ccccc32)CC1	i	i	i	i	-8.5*
COC1CCN(C(=O)CC2C(=O)NCCN2CC(C)(C)C)CC1 (stereo unspecified)	i	i	i	i	i
Brc1ccccc1/C=N/Nc1ccc2ccccc2n1	i	i	i	11*	i
CCN(CC)C(=O)Cn1cc(SCC(=O)NC2CCCC2)c2ccccc21	i	i	i	i	i
O=C(Cc1cccs1)NNC(=S)NC(=O)c1ccc(F)c(F)c1	i	i	61*	i	i
C(=N\N(Cc1ccccc1)c1ccccc1)/c1cccnc1	i	i	i	i	-7.9*
Cc1ccc(CN2C(=O)/C(=C\c3ccc(C(=O)NCc4cccnc4)cc3)Oc3ccccc32)cc1	i	-4.6*	i	i	i
Cc1ccc(NS(=O)(=O)c2cccc(C(=O)NCC(c3ccco3)N3CCCCC3)c2)cc1 (stereo unspecified)	i	i	i	i	i
Cc1nnc(SCCOC(N)=O)n1C	i	/	/	/	i
Cc1ccc(NC(=O)/C(C#N)=C/c2ccc(C)s2)c(C)c1	i	-4.7*	i	i	i
COc1ccc(/C=C2\SC(=S)NC2=O)cc1OS(=O)(=O)c1ccc(NC(C)=O)cc1	i	/	/	/	i
CC1=CC(=C(C#N)C#N)c2ccccc2N1C	i	i	i	i	i
N#Cc1c(NC(=O)CSc2nc(N)cc(=O)[nH]2)sc2c1CCCCCC2	i	i	i	i	i
N#Cc1nc(COc2ccccc2)oc1N1CCOCC1	i	i	i	i	-7.2*
COc1cc(C=C(c2nc3ccccc3s2)c2nc3ccccc3s2)ccc1O	i	i	i	i	i
O=[N+]([O-])c1ccc(N/N=C/C=C/c2ccco2)cc1	i	-10*	i	i	-7.4*
O=c1c(-c2nnc(SCc3ccc(Cl)c(Cl)c3)o2)cccn1Cc1ccccc1	i	i	i	i	i
Cc1c([C@@H]2C[C@H]3CN(Cc4cccc(Cl)c4)C(=O)[C@]34CCCN24)cnn1C	i	i	i	i	i
Cc1ccc([N+](=O)[O-])cc1N(CC(=O)N1CCCCC1)S(C)(=O)=O	i	i	i	7.5*	i
SMILES	RGS4 inh	MrgX1 antagonist	MrgX1 agonist	MrgX1 PAM	RGS4 act
CCOC(=O)C1CCN(C(=O)C2CCN(c3nnc(-n4cccc4)s3)CC2)CC1	i	i	i	i	i
O=C(/C=C/c1ccc(O)c(O)c1)NC(=O)c1ccccc1O	i	-7.8*	i	i	i
CCOC(=O)C1=C(C)N=c2s/c(=C/c3ccc(OCC(=O)O)cc3)c(=O)n2C1c1ccc(F)cc1 (stereo unspecified)	i	i	i	i	-8.3*
CCCCCCSc1cc(-c2nc3cc(C)ccn3c2NCCCC)ccc1OC	i	i	i	i	i
Nc1ncn(C2O[C@H](CO)[C@@H](O)[C@H]2O)c(=O)n1 (stereo partly specified)	/	i	i	i	/
COc1cccc(C=O)c1OCCCOc1cccc2cccnc12	i	i	33*	i	i
COc1ccc2nc(NC(=O)/C=C/c3ccc4c(c3)OCO4)sc2c1	i	-6.3*	i	i	i
Nc1nnc(SCC(=O)c2ccccc2)s1	i	i	i	i	i
C=CC[n+]1c(-c2ccc(C)cc2)csc1Nc1c(C)n(C)n(-c2ccccc2)c1=O	i	i	i	i	-7.9*
COc1cc(/C=C2\SC(c3ccc(C)cc3)=NC2=O)ccc1O	i	-5.8*	i	i	i
CC(=O)c1sc2nc(-c3cccs3)ccc2c1N	i	i	i	i	i
O=C(O)C1(Cc2nc3ccccc3[nH]2)CCCC1	i	i	i	i	i
O=C(O)C(c1ccccc1)N1C(=O)/C(=C\c2ccc(O)c(O)c2)SC1=S (stereo unspecified)	i	i	27*	i	i
CN(c1ccccc1)S(=O)(=O)c1ccc(C(=O)Nc2ncccc2O)cc1	i	i	i	i	i
Cc1ccc(NCc2ccccc2O)cc1	i	i	i	i	i
COc1ccccc1CCC(=O)N(Cc1ccccc1)c1c(N)n(Cc2ccccc2)c(=O)[nH]c1=O	i	i	i	i	i
COc1cc(/C=C2/C(=O)c3cccc([N+](=O)[O-])c3C2=O)c(Br)cc1O	/	i	35*	i	/
CCOC(=O)c1c(NC(=O)c2nn(CC)cc2Br)sc2c1CCCCC2	i	i	i	i	-7*
O=C(O)c1ccccc1N/N=C\c1ccnc2ccccc12	i	i	41*	i	i
